Data from ChEMBL document CHEMBL1144463, “Rapid bactericidal activity of daptomycin against methicillin-resistant and methicillin-susceptible Staphylococcus aureus peritonitis in mice as measured with bioluminescent bacteria” (2007).
Values after ≈ are worked out from the molar mass of the structure shown.

Experiments:
Format in all cases: functional
Staphylococcus aureus [1] = assay: Reduction in bioluminescent methicillin-sensitive Staphylococcus aureus Xen29 in immunocompetent CD1 mouse at 100 mg/kg, sc after 4 hrs relative to control; design: scale not given: the % may be the effect or the level left; details: route subcutaneous
Procedure, shortened: (§1)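 Peritonitis in healthy female CD-1 mice (n = 5/group): i.p. Xen-29 (2 × 10^7 to 5 × 10^8 CFU) in 6% mucin, then a single s.c. or gavage dose at 1 h. Controls got saline 10 ml/kg s.c. Mice were anesthetized hourly (pentobarbital 60 mg/kg i.p. or isoflurane) and imaged ventral side up for 1–5 min, to 5 h postdosing. Total flux (photons/s/cm2) over the infected region was averaged per group. Percent reduction is versus time-matched saline controls.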

Staphylococcus aureus [2] = assay: Antimicrobial activity against bioluminescent methicillin-susceptible Staphylococcus aureus Xen29
Procedure, shortened: (§2)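 MIC by broth microdilution following CLSI guidelines against bioluminescent lux-carrying strains (Xen-1 plasmid-borne lux, Xen-29 chromosomal lux), grown overnight in Mueller-Hinton broth at 37°C.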

Staphylococcus aureus [3] = assay: Reduction in bioluminescent methicillin-sensitive Staphylococcus aureus Xen29 in neutropenic CD1 mouse with peritonitis at 100 mg/kg, sc after 3 hrs relative to control; design: scale not given: the % may be the effect or the level left; details: route subcutaneous
Procedure, shortened: (§3)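 Neutropenia was induced with cyclophosphamide 150 mg/kg i.p. at day −4 and 100 mg/kg i.p. at day −1. Mice were then infected i.p. with Xen-29 (2 × 10^7 to 5 × 10^8 CFU) in 6% mucin (n = 5/group) and dosed once, s.c. or by gavage, at 1 h. Luminescence was imaged hourly under anesthesia, 0–5 h postdosing. Mean region-of-interest flux is given as percent reduction versus time-matched saline (10 ml/kg s.c.) controls.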

Staphylococcus aureus [4] = assay: Protection against methicillin-susceptible Staphylococcus aureus Xen29 infection in nonneutropenic CD1 mouse at 100 mg/kg, po after 7 days
Procedure, shortened: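 Female CD-1 mice (20–25 g, n = 5/group) were given an i.p. lethal inoculum of lux-bearing MSSA Xen-29 (2 × 10^7 to 5 × 10^8 CFU/mouse) suspended in 6% hog gastric mucin. A single dose was given by gavage 1 h after inoculation. Survival was recorded daily for 7 days after inoculation.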

Staphylococcus aureus [5] = assay: Antibacterial activity against methicillin-susceptible Staphylococcus aureus Xen29 infected nonneutropenic CD1 mouse assessed as mouse survival at 50 mg/kg, sc after 7 days; details: 168 h, route subcutaneous
Procedure, shortened: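 Healthy female CD-1 mice (20–25 g) were infected i.p. with a lethal dose of lux strain (2 × 10^7 to 5 × 10^8 CFU/mouse) from an overnight Mueller-Hinton culture suspended in 6% hog gastric mucin. A single s.c. dose was given 1 h post-inoculation. Survival was recorded daily for 7 days, n=5/group.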

Staphylococcus aureus [6] = assay: Antibacterial activity against methicillin-susceptible Staphylococcus aureus Xen29 infected neutropenic CD1 mouse assessed as mortality at 100 mg/kg, po within 24 hrs; details: Xen29, 24 h
Procedure, shortened: (§4)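 Female CD-1 mice (20–25 g) were made neutropenic with cyclophosphamide i.p. at 150 mg/kg 4 days and 100 mg/kg 1 day before infection. They were infected i.p. with a lethal dose of lux strain (2 × 10^7 to 5 × 10^8 CFU/mouse) suspended in 6% hog gastric mucin. A single s.c. or gavage dose was given 1 h later. Survivors were counted daily for 7 days, n=5/group.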

Staphylococcus aureus [7] = assay: Reduction in bioluminescent methicillin-sensitive Staphylococcus aureus Xen29 in immunocompetent CD1 mouse with peritonitis at 100 mg/kg, sc relative to control; design: scale not given: the % may be the effect or the level left; details: route subcutaneous; procedure, shortened: as §1
Staphylococcus aureus [8] = assay: Antibacterial activity against methicillin-resistant Staphylococcus aureus Xen1 infected neutropenic CD1 mouse assessed as mortality at 100 mg/kg, po within 24 hrs; details: Xen1, 24 h; procedure, shortened: as §4
Staphylococcus aureus [9] = assay: Reduction in bioluminescent methicillin-sensitive Staphylococcus aureus Xen29 in neutropenic CD1 mouse with peritonitis at 100 mg/kg, sc after 5 hrs relative to control; design: scale not given: the % may be the effect or the level left; details: route subcutaneous; procedure, shortened: as §3
Staphylococcus aureus [10] = assay: Antimicrobial activity against bioluminescent methicillin-resistant Staphylococcus aureus Xen1; procedure, shortened: as §2
Staphylococcus aureus [11] = assay: Reduction in bioluminescent methicillin-sensitive Staphylococcus aureus Xen29 in neutropenic CD1 mouse with peritonitis at 100 mg/kg, sc after 4 hrs relative to control; design: scale not given: the % may be the effect or the level left; details: route subcutaneous; procedure, shortened: as §3
Staphylococcus aureus [12] = assay: Reduction in bioluminescent methicillin-sensitive Staphylococcus aureus Xen29 in neutropenic CD1 mouse with peritonitis at 100 mg/kg, sc after 2 hrs relative to control; design: scale not given: the % may be the effect or the level left; details: route subcutaneous; procedure, shortened: as §3
Staphylococcus aureus [13] = assay: Reduction in bioluminescent methicillin-sensitive Staphylococcus aureus Xen29 in immunocompetent CD1 mouse with peritonitis at 100 mg/kg, sc after 3 hrs relative to control; design: scale not given: the % may be the effect or the level left; details: route subcutaneous; procedure, shortened: as §1
Staphylococcus aureus [14] = assay: Reduction in bioluminescent methicillin-sensitive Staphylococcus aureus Xen29 in immunocompetent CD1 mouse with peritonitis at 100 mg/kg, sc after 5 hrs relative to control; design: scale not given: the % may be the effect or the level left; details: route subcutaneous; procedure, shortened: as §1
Staphylococcus aureus [15] = assay: Antibacterial activity against methicillin-resistant Staphylococcus aureus Xen1 infected neutropenic CD1 mouse assessed as mortality at 100 mg/kg, po after 4 days; procedure, shortened: as §4
Staphylococcus aureus [16] = assay: Antibacterial activity against methicillin-susceptible Staphylococcus aureus Xen29 infected neutropenic CD1 mouse assessed as mortality at 100 mg/kg, po after 4 days; procedure, shortened: as §4

| SMILES | Activity (Staphylococcus aureus [1]) | MIC (Staphylococcus aureus [2]) | Activity (Staphylococcus aureus [3]) | Activity (Staphylococcus aureus [4]) | survival at 50 mg/kg (Staphylococcus aureus [5]) | survival at 100 mg/kg (Staphylococcus aureus [6]) | Activity (Staphylococcus aureus [7]) | survival at 100 mg/kg (Staphylococcus aureus [8]) | Activity (Staphylococcus aureus [9]) | MIC (Staphylococcus aureus [10]) | Activity (Staphylococcus aureus [11]) | Activity (Staphylococcus aureus [12]) | Activity (Staphylococcus aureus [13]) | Activity (Staphylococcus aureus [14]) | Activity (Staphylococcus aureus [15]) | Activity (Staphylococcus aureus [16]) |
| --- | --- | --- | --- | --- | --- | --- | --- | --- | --- | --- | --- | --- | --- | --- | --- | --- |
| CCOc1ccc2ccccc2c1C(=O)N[C@@H]1C(=O)N2[C@@H]1SC(C)(C)[C@@H]2C(=O)O [NAFCILLIN] | 96% | 0.5 mg/L (≈ 1.21 µM) | 95.6% | 100% | 100% | 100% | 82% | 100% | 99.2% | 64 mg/L (≈ 154 µM) | 98.3% | 84% | 93% | 98% | – | – |
| CN[C@H](CC(C)C)C(=O)N[C@H]1C(=O)N[C@@H](CC(N)=O)C(=O)N[C@H]2C(=O)N[C@H]3C(=O)N[C@H](C(=O)N[C@H](C(=O)O)c4cc(O)cc(O)c4-c4cc3ccc4O)[C@H](O)c3ccc(c(Cl)c3)Oc3cc2cc(c3O[C@@H]2O[C@H](CO)[C@@H](O)[C@H](O)[C@H]2O[C@H]2C[C@](C)(N)[C@H](O)[C@H](C)O2)Oc2ccc(cc2Cl)[C@H]1O [VANCOMYCIN] | – | – | – | – | – | 100% | – | 100% | – | – | – | – | – | – | 100% | 100% |
